Where a SMILES comes first, the peptide text is derived from it. The star is where a group is joined. Desaminotyrosyl = O=C(CCc1ccc(O)cc1)*

For one series, the system named is Canis familiaris. Put plainly: Induction of pancreatic juice secretion in iv dosed anesthetized dog relative to natural porcine secretin. It is filed as functional, Canis lupus familiaris. The method in brief: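 Anesthetized dogs received the synthetic peptides by intravenous injection. The volume of pancreatic juice secreted was compared with that produced by pure natural porcine secretin. Responses were evaluated in four-point assays.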

Series [1] is described as follows: Retardation factor of the compound using 1-BuOH-AcOH-H2O at ratio of 4:1:5 as solvent system by thin layer chromatography. It is filed as physicochemical. The method in brief:
(§1)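 Thin-layer chromatography spots were detected with Sakaguchi, Pauly, chlorine-tolidine and ninhydrin reagents.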

Series [2] can be described thus: Retardation factor of the compound using 1-BuOH-pyridine-AcOH-H2O at ratio of 30:20:6:24 as solvent system by thin layer chromatography. The class given is physicochemical. The method in brief: as §1

For the compound `CC(C)C[C@H](NC(=O)CNC(=O)[C@H](CCC(N)=O)NC(=O)[C@H](CC(C)C)NC(=O)[C@H](CC(C)C)NC(=O)[C@H](CCCNC(=N)N)NC(=O)[C@H](CCC(N)=O)NC(=O)[C@H](CC(C)C)NC(=O)[C@H](CCCNC(=N)N)NC(=O)[C@H](C)NC(=O)[C@H](CO)NC(=O)[C@H](CC(=O)O)NC(=O)[C@H](CCCNC(=N)N)NC(=O)[C@H](CC(C)C)NC(=O)[C@H](CCCNC(=N)N)NC(=O)[C@H](CO)NC(=O)[C@H](CC(C)C)NC(=O)[C@H](CCC(=O)O)NC(=O)[C@H](CO)NC(=O)[C@@H](NC(=O)[C@H](Cc1ccccc1)NC(=O)[C@@H](NC(=O)CNC(=O)[C@H](CC(=O)O)NC(=O)[C@H](CO)NC(=O)[C@H](Cc1cnc[nH]1)NC(=O)CCc1ccc(O)cc1)[C@@H](C)O)[C@@H](C)O)C(=O)N[C@H](C(N)=O)C(C)C` (Desaminotyrosyl-HSDGTFTSELSRLRDSARLQRLLQGLV-NH2), the Activity in the series on Canis familiaris is on record as 4.1%. For the same compound, the results for the Rf in series [1] and in series [2] were 0.2 and 0.58, respectively.

On to “H-HSDGTFTSELSRLRDSARLQRLLQGLV-NH2 [listing 1 of 2 here]”, for which the figures for the Rf in series [1] and in series [2] were 0.19 and 0.58, respectively.

Compound “H-HSDGTFTSELSRLRDSARLQRLLQGLV-NH2 [listing 2 of 2 here]” yielded an Activity in the series with Canis familiaris of 107.5%.

With H-HSDGTYTSELSRLRDSARLQRLLQGLV-NH2, the Activity with Canis familiaris turned out to be 1.3%. Moreover, the Rf is reported as 0.18 in series [1] and 0.56 in series [2].

With H-YHSDGTFTSELSRLRDSARLQRLLQGLV-NH2, in the series with Canis familiaris, the Activity is on record as 25.6%. For the same compound, the Rf was found to be 0.18 in series [1] and 0.52 in series [2].

H-YSDGTFTSELSRLRDSARLQRLLQGLV-NH2: in the series on Canis familiaris, the Activity amounted to 4.3%. Moreover, the Rf in series [1] amounted to 0.2; in series [2], 0.56.

For the origin of these results see ChEMBL document CHEMBL3243995, “Synthesis of phenolic group containing analogues of porcine secretin and their immunological properties” (J Med Chem, 1977).
